Results on ten molecules are retold here after ChEMBL document CHEMBL5321292, “Targeting Cytotoxic Agents through EGFR-Mediated Covalent Binding and Release” (J Med Chem, 2023).

Data set [1] in a line: Stability of compound assessed as formation of 5-fluorouracil by measuring half life.
Data set [2] deals with A-431. The data set is described as follows: Antiproliferative activity against human A-431 cells assessed as cell growth inhibition measured after 72 hrs in presence of 5-fluorouracil by SRB assay. The data set is classed as functional, cell-based. To be noted: A-431, 72 h. In outline: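 A431 cells (ECACC) seeded day 0 at exponential-growth density in DMEM + 10% FBS. Compound diluted in medium and added day 1, final DMSO 0.1%. Incubated 72 h at 37 °C, 5% CO2. Fixed with 50% TCA at 4 °C for 1 h, stained with 0.4% SRB for 30 min, washed with 1% AcOH, solubilised in 10 mM Tris pH 10.5. Absorbance read at 570 nm.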
Background: Sulforhodamine B stains cellular protein and so reports cell mass.

Data set [3] addresses T1, Epidermal growth factor receptor (Homo sapiens, UniProt P00533). The data set is described as follows: Inhibition of EGFR phosphorylation in human A-431 cells at 1 uM incubated for 4 hr by Western blot analysis. The data set is classed as cell-based. In a few lines: (§1)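 A431 cells treated for 4 h and lysed in Phosphosafe buffer with protease inhibitors. Western blot probed with anti-EGFR and anti-pEGFR primary antibodies (1:1000 in 5% BSA) plus a loading control, then HRP-conjugated secondary antibodies. Bands detected by ECL.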
(A western blot detects proteins with antibodies after separation by electrophoresis.)

The target in data set [4] is T1, Epidermal growth factor receptor. The data set is described as follows: Inhibition of EGFR in human A-431 cells incubated for 2.5 hrs by HTRF analysis. The data set is classed as cell-based. In a few lines: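 A431 cells plated at 20 000/well and allowed to adhere for 24 h. Treated 2.5 h in duplicate (0.1% DMSO), then stimulated with 100 ng/mL EGF for 30 min. Lysed 30 min at room temperature. HTRF measured pEGFR (Tyr1068) and total EGFR at 665/620 nm. Values taken as pEGFR/total EGFR ratio, expressed as % of 0 μM control.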
(In TR-FRET formats the signal depends on donor and acceptor labels being close together.)

Data set [5] deals with Epidermal growth factor receptor (Mus musculus, UniProt Q01279). As to the kind of experiment: Inhibition of C-terminal his6-tagged mouse EGFR by TR-FRET assay.
In data set [6] the target is T1, Epidermal growth factor receptor. As to the kind of experiment: Inhibition of EGFR phosphorylation in human A-431 cells incubated for 4 hr.
The test system of data set [7] is A-431. As to the kind of experiment: Antiproliferative activity against human A-431 cells assessed as cell growth inhibition measured after 72 hrs by SRB assay. The conditions noted are these: A-431, read-out: pGI50 (converted). Format: functional, cell-based.
Data set [8] addresses T1, Epidermal growth factor receptor. As to the kind of experiment: Inhibition of EGFR phosphorylation in human A-431 cells at 10 uM incubated for 4 hr by Western blot analysis. Format: cell-based. In outline:
as §1

Structures are written as SMILES. Active and inactive are the calls of the source. No cut-off for these calls is given here.

T1 sequence (P00533 whole entry): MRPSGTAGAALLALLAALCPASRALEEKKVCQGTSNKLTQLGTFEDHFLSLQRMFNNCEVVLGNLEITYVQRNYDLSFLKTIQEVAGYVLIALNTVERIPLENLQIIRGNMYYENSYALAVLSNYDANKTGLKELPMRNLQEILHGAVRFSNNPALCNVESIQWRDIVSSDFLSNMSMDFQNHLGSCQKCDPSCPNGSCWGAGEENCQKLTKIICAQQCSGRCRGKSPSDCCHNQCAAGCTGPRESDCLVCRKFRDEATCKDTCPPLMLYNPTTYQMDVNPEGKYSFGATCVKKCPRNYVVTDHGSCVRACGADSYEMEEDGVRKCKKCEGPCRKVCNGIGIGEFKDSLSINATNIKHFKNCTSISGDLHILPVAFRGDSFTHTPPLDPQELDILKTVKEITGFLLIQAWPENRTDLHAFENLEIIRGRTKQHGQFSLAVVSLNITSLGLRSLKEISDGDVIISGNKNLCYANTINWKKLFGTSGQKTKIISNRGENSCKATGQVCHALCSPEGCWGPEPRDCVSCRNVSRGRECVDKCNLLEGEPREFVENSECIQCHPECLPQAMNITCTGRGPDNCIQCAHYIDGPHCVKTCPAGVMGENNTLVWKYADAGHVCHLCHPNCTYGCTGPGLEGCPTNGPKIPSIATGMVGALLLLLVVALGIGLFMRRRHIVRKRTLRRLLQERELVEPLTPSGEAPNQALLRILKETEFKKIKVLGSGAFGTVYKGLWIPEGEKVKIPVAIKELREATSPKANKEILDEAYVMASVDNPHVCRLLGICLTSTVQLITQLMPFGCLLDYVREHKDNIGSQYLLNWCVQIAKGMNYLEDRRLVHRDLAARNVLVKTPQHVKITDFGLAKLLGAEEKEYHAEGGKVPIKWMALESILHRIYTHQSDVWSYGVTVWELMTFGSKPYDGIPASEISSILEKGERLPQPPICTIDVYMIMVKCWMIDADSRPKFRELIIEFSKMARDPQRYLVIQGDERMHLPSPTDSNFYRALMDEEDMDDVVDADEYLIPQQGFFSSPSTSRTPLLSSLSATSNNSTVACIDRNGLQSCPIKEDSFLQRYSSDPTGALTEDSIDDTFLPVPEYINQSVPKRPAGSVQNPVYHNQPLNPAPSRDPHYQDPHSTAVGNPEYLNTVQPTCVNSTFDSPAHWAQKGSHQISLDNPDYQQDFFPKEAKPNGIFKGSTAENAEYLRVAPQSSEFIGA
Epidermal growth factor receptor (Mus musculus, UniProt Q01279), sequence (Q01279 whole entry): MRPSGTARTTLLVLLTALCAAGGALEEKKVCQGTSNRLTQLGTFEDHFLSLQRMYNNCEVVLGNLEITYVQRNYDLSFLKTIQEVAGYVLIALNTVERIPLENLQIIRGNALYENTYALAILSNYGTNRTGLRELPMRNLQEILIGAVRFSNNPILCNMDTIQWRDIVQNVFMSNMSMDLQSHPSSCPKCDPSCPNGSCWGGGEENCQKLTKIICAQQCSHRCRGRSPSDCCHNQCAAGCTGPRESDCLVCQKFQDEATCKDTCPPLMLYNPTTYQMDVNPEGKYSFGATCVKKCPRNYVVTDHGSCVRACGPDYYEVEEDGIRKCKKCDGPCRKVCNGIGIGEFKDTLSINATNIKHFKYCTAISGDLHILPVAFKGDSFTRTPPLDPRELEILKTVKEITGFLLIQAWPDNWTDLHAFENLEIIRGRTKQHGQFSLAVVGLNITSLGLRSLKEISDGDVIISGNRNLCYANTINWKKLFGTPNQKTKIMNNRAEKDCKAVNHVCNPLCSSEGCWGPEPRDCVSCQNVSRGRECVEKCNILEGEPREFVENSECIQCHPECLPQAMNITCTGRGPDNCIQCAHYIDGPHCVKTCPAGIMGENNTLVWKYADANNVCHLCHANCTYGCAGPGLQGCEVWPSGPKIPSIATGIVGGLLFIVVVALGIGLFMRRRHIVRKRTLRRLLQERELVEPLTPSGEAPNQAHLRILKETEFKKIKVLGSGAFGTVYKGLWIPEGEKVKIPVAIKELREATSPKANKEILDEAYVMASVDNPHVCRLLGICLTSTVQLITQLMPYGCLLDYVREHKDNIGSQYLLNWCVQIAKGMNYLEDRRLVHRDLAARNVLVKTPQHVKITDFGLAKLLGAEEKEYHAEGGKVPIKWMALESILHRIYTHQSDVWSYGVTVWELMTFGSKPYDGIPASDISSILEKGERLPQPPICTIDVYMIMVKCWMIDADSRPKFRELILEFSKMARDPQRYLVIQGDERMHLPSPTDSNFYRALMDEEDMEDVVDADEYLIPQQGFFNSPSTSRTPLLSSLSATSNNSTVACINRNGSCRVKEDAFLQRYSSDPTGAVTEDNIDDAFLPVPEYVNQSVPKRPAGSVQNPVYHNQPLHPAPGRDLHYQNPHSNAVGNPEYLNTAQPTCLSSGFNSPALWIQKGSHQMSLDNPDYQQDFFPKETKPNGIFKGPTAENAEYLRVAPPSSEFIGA

In the case of `COCCOCCOc1ccc(NC(=O)/C=C/n2cc(F)c(=O)[nH]c2=O)cc1`, the t1/2 in data set [1] stood at 10 h. On to `O=C(/C=C/n1cc(F)c(=O)[nH]c1=O)Oc1ccc(F)cc1`, for which, in data set [1], the t1/2 came to 3 h. Usually IC50 stands for the point on the concentration scale where inhibition reaches its midpoint. For the molecule `COc1cc2ncnc(Nc3ccc(F)c(Cl)c3)c2cc1OC(=O)/C=C/CN1CCCCC1`, the IC50 in data set [2] is 631 nM. Also, in data set [3], the inhibition entry is “Active”. As for `COc1cc2ncnc(Nc3ccc(F)c(Cl)c3)c2cc1NC(=O)/C=C/n1cc(F)c(=O)[nH]c1=O`, the IC50 is 2510 nM in data set [4], 50.1 nM in data set [5] and 2510 nM in data set [6]. Regarding `N#Cc1ccc(OC(=O)/C=C/n2cc(F)c(=O)[nH]c2=O)cc1`, in data set [1], the t1/2 came to 2.5 h. Still for that read-out and setting: the result for `O=C(/C=C/n1cc(F)c(=O)[nH]c1=O)Oc1ccc(Cl)cc1` reads 2.9 h; that for `COc1ccc(OC(=O)/C=C/n2cc(F)c(=O)[nH]c2=O)cc1`, 36 h; that for `O=C(/C=C/n1cc(F)c(=O)[nH]c1=O)Oc1ccc([N+](=O)[O-])cc1`, 0.1 h. Still for that read-out and setting: the result for `O=C(/C=C/n1cc(F)c(=O)[nH]c1=O)Cc1ccccc1` reads ~ 36 hr.

For `COc1cc2ncnc(Nc3ccc(F)c(Cl)c3)c2cc1OC(=O)/C=C/n1cc(F)c(=O)[nH]c1=O`, the concentration for half-maximal inhibition (IC50) was 15.8 nM in data set [4], 158 nM in data set [5] and 15.8 nM in data set [6]. In data set [7], the GI50 was 5010 nM. Moreover, in data set [8], the inhibition entry is “Active”. Further, in data set [3], the inhibition result was “inactive”.
